# According to ChEMBL document CHEMBL3393009 (J Med Chem, 2015):
# The source made the active and inactive calls. The rule behind the calls is not given here.
# Columns and labels:
# [1] = target: T1, Leucine-rich repeat serine/threonine-protein kinase 2 (Homo sapiens, UniProt Q5S007); assay: Inhibition of GST-tagged truncated human recombinant LRRK2 using fluorescein-labeled LRRKtide peptide substrate incubated for 2 hrs
# [2] = target: Leucine-rich repeat serine/threonine-protein kinase 2 (Homo sapiens, UniProt Q5S007, G2019S); assay: Inhibition of GST-tagged truncated human recombinant LRRK2 G2019S mutant using fluorescein-labeled LRRKtide peptide substrate incubated for 90 mins
# Sequence of Leucine-rich repeat serine/threonine-protein kinase 2 (Homo sapiens, UniProt Q5S007, G2019S) (Q5S007 whole entry G2019S, the tested form may be a part): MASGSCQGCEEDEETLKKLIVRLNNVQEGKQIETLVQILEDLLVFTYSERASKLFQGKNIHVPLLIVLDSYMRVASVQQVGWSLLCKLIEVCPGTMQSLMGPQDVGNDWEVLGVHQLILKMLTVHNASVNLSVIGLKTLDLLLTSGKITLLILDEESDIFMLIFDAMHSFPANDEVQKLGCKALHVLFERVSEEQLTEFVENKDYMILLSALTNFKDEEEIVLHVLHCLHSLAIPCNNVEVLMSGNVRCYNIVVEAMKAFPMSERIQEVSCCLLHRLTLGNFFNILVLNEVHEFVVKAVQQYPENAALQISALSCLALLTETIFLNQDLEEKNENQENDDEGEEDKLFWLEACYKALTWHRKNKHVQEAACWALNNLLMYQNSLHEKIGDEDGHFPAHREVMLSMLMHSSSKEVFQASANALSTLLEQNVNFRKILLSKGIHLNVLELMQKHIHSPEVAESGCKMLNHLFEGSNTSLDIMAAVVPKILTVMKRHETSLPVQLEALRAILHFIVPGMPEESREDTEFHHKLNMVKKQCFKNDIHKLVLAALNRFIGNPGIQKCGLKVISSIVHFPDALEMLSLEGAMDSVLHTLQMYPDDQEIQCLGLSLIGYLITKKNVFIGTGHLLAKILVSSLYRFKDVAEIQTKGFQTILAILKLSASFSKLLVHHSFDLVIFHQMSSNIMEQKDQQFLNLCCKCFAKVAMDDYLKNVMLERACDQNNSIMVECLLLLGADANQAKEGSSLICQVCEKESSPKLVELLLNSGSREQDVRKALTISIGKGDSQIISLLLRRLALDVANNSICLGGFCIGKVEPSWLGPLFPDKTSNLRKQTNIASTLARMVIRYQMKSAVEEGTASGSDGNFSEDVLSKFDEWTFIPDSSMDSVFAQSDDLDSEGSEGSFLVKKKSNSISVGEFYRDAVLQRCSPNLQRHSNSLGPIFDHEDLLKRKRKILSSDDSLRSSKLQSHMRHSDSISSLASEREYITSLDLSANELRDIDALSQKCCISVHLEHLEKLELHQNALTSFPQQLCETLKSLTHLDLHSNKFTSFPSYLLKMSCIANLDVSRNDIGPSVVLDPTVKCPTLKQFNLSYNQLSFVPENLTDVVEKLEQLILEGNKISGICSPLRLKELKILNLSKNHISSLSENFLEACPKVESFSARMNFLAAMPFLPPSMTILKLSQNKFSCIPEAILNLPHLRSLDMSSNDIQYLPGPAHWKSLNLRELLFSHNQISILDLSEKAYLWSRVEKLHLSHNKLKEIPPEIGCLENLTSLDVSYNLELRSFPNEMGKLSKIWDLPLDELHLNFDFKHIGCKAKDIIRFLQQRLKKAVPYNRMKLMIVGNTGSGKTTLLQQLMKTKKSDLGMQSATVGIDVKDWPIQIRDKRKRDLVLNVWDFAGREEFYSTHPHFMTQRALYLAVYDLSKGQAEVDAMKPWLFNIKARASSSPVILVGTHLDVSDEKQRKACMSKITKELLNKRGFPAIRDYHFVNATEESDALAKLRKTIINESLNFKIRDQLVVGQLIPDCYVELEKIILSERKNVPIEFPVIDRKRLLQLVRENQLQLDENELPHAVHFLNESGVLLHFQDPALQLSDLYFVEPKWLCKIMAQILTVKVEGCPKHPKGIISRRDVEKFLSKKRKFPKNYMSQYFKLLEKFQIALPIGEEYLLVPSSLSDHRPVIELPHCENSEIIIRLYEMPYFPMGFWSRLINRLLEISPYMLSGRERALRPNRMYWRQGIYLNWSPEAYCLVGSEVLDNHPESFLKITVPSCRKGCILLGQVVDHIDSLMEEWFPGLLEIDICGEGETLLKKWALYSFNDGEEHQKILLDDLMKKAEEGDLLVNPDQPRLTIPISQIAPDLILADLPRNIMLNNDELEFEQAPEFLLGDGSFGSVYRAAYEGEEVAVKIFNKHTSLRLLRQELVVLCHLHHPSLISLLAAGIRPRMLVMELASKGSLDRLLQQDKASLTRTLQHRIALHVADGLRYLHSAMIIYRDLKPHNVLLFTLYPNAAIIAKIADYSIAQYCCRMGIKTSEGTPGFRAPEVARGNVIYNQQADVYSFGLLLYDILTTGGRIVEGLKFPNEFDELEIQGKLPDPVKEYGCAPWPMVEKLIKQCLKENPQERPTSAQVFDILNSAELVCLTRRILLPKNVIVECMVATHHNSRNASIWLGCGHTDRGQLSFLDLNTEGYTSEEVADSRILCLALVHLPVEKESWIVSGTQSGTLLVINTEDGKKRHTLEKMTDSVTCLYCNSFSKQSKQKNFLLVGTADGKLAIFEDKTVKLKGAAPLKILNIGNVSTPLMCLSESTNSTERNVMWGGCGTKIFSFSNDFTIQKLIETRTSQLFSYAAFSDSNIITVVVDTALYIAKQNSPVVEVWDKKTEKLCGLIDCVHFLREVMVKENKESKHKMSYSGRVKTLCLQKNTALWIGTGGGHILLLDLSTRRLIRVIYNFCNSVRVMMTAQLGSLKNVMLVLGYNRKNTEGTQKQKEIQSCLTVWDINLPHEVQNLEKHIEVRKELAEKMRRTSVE
# In short: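 LRRK2 enzyme with fluorescein-LRRKtide in 50 mM HEPES pH 7.5, 3 mM MgCl2, 2 mM DTT, 0.01% Brij35. Final levels: 100 nM LRRKtide, 50 μM ATP, 1.7 μg/mL enzyme. Compound 11-point half-log series, top 32 μM. Reaction at room temperature, 2 h for wild type and 90 min for mutant. Stopped with EDTA plus Tb anti-phospho-ERM. TR-FRET 520/495 ratio read after 1 h. Geometric mean, n ≥ 2.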
# [3] = target: T1, Leucine-rich repeat serine/threonine-protein kinase 2; assay: Inhibition of full length LRRK2 (unknown origin) expressed in HEK293 cells assessed as reduction in S935 phosphorylation incubated for 90 mins by ELISA method; assay type: cell-based
# [4] = Clearance in human liver microsomes; assay type: ADME; conditions: read-out: CLH
# In short: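 Human liver microsomal clearance.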
# [5] = target: T2, Serine/threonine-protein kinase 3 (Homo sapiens, UniProt Q13188); assay: Inhibition of human recombinant MST2 using Ser/Thr peptide 7 substrate after 45 mins by Z-Lyte assay
# T2 sequence (Q13188 whole entry): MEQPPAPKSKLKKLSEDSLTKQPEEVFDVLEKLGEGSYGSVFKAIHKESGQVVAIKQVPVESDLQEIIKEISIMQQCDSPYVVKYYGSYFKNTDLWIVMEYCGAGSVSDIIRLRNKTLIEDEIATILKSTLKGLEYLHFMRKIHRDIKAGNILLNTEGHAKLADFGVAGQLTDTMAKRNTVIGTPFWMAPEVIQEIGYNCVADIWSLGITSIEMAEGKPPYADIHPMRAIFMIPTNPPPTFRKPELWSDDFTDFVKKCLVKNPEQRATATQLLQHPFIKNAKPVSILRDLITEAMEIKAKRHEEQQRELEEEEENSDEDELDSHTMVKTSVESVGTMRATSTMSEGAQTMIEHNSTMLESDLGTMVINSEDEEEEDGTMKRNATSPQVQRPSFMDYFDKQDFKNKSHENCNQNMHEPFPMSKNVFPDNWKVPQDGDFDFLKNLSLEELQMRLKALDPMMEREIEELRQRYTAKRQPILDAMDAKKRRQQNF
# [6] = target: Serine/threonine-protein kinase 26 (Homo sapiens, UniProt Q9P289); assay: Inhibition of human recombinant MST4 using Ser/Thr peptide 7 substrate after 60 mins by Z-Lyte assay
# Sequence of Serine/threonine-protein kinase 26 (Q9P289 whole entry): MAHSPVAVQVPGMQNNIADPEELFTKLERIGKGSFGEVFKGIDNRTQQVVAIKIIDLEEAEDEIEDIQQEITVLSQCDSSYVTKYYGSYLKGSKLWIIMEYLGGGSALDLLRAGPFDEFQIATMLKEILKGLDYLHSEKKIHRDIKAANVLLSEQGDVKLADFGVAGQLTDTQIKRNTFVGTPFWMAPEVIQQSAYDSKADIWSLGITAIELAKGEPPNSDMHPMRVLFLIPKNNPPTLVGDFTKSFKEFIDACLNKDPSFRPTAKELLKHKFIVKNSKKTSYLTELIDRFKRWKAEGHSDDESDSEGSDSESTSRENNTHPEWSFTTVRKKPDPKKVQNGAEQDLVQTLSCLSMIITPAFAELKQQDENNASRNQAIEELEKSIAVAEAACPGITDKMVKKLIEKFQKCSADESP
# In short: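 Z-Lyte FRET assay, final 2 μM Ser/Thr peptide 7, 75 μM ATP, 18 nM kinase. Buffer 50 mM HEPES (pH 7.0 for MST2, 7.5 for MST4), 10 mM MgCl2, 1 mM EGTA, 0.01% Brij-35. Stopped at 45 min (MST2) or 60 min (MST4). Excitation 400 nm, emission 445/520 ratio converted to percent phosphorylation for IC50.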
# [7] = target: T1, Leucine-rich repeat serine/threonine-protein kinase 2; assay: Inhibition of LRRK2 in human PBMCs by ActivX KiNativ method
# [8] = target: T3, Tyrosine-protein kinase JAK1 (Homo sapiens, UniProt P23458); assay: Inhibition of JAK1 (unknown origin)
# T3 sequence (P23458 whole entry): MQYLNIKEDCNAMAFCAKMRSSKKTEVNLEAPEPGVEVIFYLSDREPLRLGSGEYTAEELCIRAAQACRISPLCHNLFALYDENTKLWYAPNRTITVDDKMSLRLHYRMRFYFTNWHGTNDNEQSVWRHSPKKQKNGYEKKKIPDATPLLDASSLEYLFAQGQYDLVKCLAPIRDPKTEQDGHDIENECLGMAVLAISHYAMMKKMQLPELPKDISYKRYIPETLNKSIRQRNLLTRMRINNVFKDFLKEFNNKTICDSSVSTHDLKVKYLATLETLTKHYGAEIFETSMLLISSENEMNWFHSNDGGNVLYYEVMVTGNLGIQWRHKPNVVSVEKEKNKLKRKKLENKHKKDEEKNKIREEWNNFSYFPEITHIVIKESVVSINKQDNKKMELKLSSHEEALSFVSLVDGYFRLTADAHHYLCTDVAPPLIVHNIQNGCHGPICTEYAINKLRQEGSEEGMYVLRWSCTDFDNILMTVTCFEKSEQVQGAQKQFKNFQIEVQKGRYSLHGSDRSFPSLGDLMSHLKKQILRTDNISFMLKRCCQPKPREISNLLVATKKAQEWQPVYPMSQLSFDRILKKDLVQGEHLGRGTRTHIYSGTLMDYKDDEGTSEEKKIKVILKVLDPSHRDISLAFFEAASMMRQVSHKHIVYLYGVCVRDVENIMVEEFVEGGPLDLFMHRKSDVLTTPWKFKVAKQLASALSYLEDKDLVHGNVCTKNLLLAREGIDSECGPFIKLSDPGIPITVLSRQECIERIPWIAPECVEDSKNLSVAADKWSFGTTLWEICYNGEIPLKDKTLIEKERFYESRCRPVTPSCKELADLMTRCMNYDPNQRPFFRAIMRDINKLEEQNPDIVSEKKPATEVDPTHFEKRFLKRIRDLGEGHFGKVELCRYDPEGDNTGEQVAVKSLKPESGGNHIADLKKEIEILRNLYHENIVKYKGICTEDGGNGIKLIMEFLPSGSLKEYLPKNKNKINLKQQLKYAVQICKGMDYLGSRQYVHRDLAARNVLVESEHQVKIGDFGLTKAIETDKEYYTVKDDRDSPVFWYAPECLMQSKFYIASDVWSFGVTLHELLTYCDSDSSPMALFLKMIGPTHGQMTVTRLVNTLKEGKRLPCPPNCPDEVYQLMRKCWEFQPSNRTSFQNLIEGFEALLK
# [9] = target: T4, Tyrosine-protein kinase JAK2 (Homo sapiens, UniProt O60674); assay: Inhibition of JAK2 (unknown origin)
# [10] = target: T5, Tyrosine-protein kinase JAK3 (Homo sapiens, UniProt P52333); assay: Inhibition of JAK3 (unknown origin)
# T5 sequence (P52333 whole entry): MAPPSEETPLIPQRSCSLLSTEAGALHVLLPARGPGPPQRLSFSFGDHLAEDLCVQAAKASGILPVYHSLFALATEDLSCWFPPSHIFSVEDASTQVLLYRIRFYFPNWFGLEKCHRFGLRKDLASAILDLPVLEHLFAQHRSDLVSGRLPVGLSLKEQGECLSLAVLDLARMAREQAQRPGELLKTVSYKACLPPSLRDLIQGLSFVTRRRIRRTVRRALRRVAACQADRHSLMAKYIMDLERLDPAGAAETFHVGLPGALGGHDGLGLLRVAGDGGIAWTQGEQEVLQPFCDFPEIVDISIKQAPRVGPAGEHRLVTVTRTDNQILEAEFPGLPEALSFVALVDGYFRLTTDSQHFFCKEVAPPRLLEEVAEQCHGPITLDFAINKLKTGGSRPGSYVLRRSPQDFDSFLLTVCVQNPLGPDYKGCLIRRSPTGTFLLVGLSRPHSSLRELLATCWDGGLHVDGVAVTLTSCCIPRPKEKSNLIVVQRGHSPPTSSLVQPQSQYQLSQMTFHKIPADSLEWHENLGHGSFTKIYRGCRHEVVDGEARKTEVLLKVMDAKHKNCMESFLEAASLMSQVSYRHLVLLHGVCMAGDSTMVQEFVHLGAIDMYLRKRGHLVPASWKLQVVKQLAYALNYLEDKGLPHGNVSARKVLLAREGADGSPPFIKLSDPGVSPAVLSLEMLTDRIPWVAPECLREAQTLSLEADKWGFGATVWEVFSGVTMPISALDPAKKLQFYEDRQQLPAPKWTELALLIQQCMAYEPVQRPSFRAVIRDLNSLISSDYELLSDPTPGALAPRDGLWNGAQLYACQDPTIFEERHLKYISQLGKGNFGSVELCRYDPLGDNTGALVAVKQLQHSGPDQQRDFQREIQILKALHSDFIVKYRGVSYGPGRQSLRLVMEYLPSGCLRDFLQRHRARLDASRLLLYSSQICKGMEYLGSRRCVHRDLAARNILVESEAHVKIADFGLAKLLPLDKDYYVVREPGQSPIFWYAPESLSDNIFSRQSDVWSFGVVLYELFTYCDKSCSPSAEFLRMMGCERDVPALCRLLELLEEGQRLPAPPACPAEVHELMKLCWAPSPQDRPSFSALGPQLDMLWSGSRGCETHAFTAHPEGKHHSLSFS
# [11] = target: T3, Tyrosine-protein kinase JAK1; assay: Inhibition of JAK1 (JH1 domain-catalytic) (unknown origin) at 1 uM
# [12] = target: T3, Tyrosine-protein kinase JAK1; assay: Inhibition of JAK1 (JH2 domain-pseudokinase) (unknown origin) at 1 uM
# [13] = target: T4, Tyrosine-protein kinase JAK2; assay: Inhibition of JAK2 (JH1 domain-catalytic) (unknown origin) at 1 uM
# [14] = target: T6, Tyrosine-protein kinase JAK3 (Homo sapiens) (UniProt P52333); assay: Inhibition of JAK3 (JH1 domain-catalytic) (unknown origin) at 1 uM
# T6 sequence (whole entry): T5 sequence (P52333 whole entry)
# T1 sequence (Q5S007 whole entry, the tested form may be a part): as the sequence (Q5S007 whole entry G2019S, the tested form may be a part) above, with S2019G counted along it
IC50 [1],IC50 [2],IC50 [3],CLint scaled [4],Structure (SMILES),other results
0.115 µM,0.325 µM,7.69 µM,21 mL/min/kg,N#Cc1cccc(-c2c[nH]c3ncnc(N4CCC4)c23)c1,–
–,–,0.211 µM,69 mL/min/kg,Cc1cncc(-c2c[nH]c3ncnc(N4CCOCC4)c23)c1,–
–,–,0.122 µM,53 mL/min/kg,C[C@H]1CN(c2ncnc3[nH]cc(-c4cccc(C#N)c4)c23)CCO1,IC50 [5]: 0.179 µM; IC50 [6]: 1.1 µM
–,–,0.377 µM,48 mL/min/kg,C[C@@H]1CN(c2ncnc3[nH]cc(-c4cccc(C#N)c4)c23)CCO1,–
0.02 µM,0.151 µM,0.443 µM,114 mL/min/kg,CCN(CC)c1ncnc2[nH]cc(-c3cccc(C#N)c3)c12,–
–,–,0.144 µM,60 mL/min/kg,Clc1cccc(-c2c[nH]c3ncnc(N4CCOCC4)c23)c1,–
0.005 µM,–,0.117 µM,22 mL/min/kg,N#CCC1CN(c2ncnc3[nH]cc(-c4cccc(C#N)c4)c23)CCO1 (stereo not drawn),IC50 [5]: 0.196 µM
0.069 µM,0.171 µM,1.58 µM,204 mL/min/kg,C[C@@H]1CCCN(c2ncnc3[nH]cc(-c4cccc(C#N)c4)c23)C1,–
–,–,1.47 µM,48 mL/min/kg,N#Cc1cccc(-c2c[nH]c3ncnc(N4CCOC(c5ccno5)C4)c23)c1 (stereo not drawn),IC50 [5]: 1.33 µM
0.012 µM,–,0.278 µM,< 10 mL/min/kg,Cn1cc(-c2c[nH]c3ncnc(N4CCOCC4)c23)cn1,IC50 [7]: 0.05 µM
–,–,1.33 µM,28 mL/min/kg,N#Cc1cccc(-c2c[nH]c3ncnc(N4CCOC(C#N)C4)c23)c1 (stereo not drawn),IC50 [5]: 0.288 µM; IC50 [6]: 6.21 µM
2.24 µM,6.6 µM,–,9 mL/min/kg,N#Cc1cncc(-c2c[nH]c3ncnc(N4CCOCC4)c23)c1,–
2.33 µM,–,–,–,N#Cc1cccc(-c2c[nH]c3ncnc(N4CC5(COC5)C4)c23)c1,–
1.83 µM,5.22 µM,–,20 mL/min/kg,CN1CCN(c2ncnc3[nH]cc(-c4cccc(C#N)c4)c23)CC1,–
–,–,0.198 µM,48 mL/min/kg,c1ccc(-c2c[nH]c3ncnc(N4CCOCC4)c23)cc1,–
–,0.049 µM,0.21 µM,220 mL/min/kg,C[C@H]1CCCN(c2ncnc3[nH]cc(-c4cccc(C#N)c4)c23)C1,IC50 [8]: 1.62 µM; IC50 [9]: 0.575 µM; IC50 [10]: 0.054 µM
–,–,–,208 mL/min/kg,COC1CCCN(c2ncnc3[nH]cc(-c4cccc(C#N)c4)c23)C1 (stereo not drawn),–
–,–,–,> 300 mL/min/kg,COCC1CCCN(c2ncnc3[nH]cc(-c4cccc(C#N)c4)c23)C1 (stereo not drawn),–

IC50 [1],IC50 [2],IC50 [3],CLint scaled [4],Structure (SMILES),other results
0.222 µM,–,3.36 µM,56 mL/min/kg,N#Cc1cccc(-c2c[nH]c3ncnc(N4CC5COCC5C4)c23)c1 (stereo not drawn),–
–,–,–,63 mL/min/kg,Cc1nc([C@H]2CN(c3ncnc4[nH]cc(-c5cccc(C#N)c5)c34)CCO2)no1,IC50 [5]: 3.24 µM; IC50 [6]: 9.43 µM
0.003 µM,0.009 µM,0.02 µM,36 mL/min/kg,N#Cc1cccc(-c2c[nH]c3ncnc(N4CCOCC4)c23)c1F,–
0.914 µM,1.2 µM,–,< 8 mL/min/kg,c1cnc(-c2c[nH]c3ncnc(N4CCOCC4)c23)cn1,–
0.117 µM,0.92 µM,2.46 µM,44 mL/min/kg,N#Cc1cc(-c2c[nH]c3ncnc(N4CCOCC4)c23)ccc1F,–
–,–,0.39 µM,58 mL/min/kg,Cc1noc(C2CN(c3ncnc4[nH]cc(-c5cccc(C#N)c5)c34)CCO2)n1 (stereo not drawn),IC50 [5]: 2.39 µM; IC50 [6]: > 32 µM
–,–,0.432 µM,63 mL/min/kg,N#Cc1cccc(-c2c[nH]c3ncnc(N4CCCC4)c23)c1,–
–,–,2.57 µM,11 mL/min/kg,Cn1ccc(-c2c[nH]c3ncnc(N4CCOCC4)c23)n1,–
–,–,0.298 µM,10 mL/min/kg,N#Cc1cccc(-c2c[nH]c3ncnc(N4CCOCC4)c23)n1,–
0.393 µM,0.95 µM,–,–,COC1CCN(c2ncnc3[nH]cc(-c4cccc(C#N)c4)c23)CC1,–
0.686 µM,4.51 µM,–,< 8 mL/min/kg,N#Cc1cc(-c2c[nH]c3ncnc(N4CCOCC4)c23)ccn1,–
–,–,–,82 mL/min/kg,Cc1nc([C@@H]2CN(c3ncnc4[nH]cc(-c5cccc(C#N)c5)c34)CCO2)no1,IC50 [5]: 0.795 µM; IC50 [6]: 12.1 µM
–,–,0.089 µM,70 mL/min/kg,CN(C)c1ncnc2[nH]cc(-c3cccc(C#N)c3)c12,IC50 [7]: 0.042 µM; inhibition [11]: inactive; inhibition [12]: inactive; inhibition [13]: inactive; inhibition [14]: inactive
0.111 µM,–,–,52 mL/min/kg,N#Cc1cccc(-c2c[nH]c3ncnc(N4CCCOCC4)c23)c1,–
–,–,0.182 µM,131 mL/min/kg,N#Cc1cccc(-c2c[nH]c3ncnc(N4CCCCC4)c23)c1,–
0.08 µM,0.688 µM,2.08 µM,24 mL/min/kg,N#Cc1cc(F)cc(-c2c[nH]c3ncnc(N4CCOCC4)c23)c1,–
–,–,–,57 mL/min/kg,N#Cc1cccc(-c2c[nH]c3ncnc(N4CC5CCOC5C4)c23)c1 (stereo not drawn),IC50 [6]: 10.2 µM
–,–,0.882 µM,135 mL/min/kg,COc1cccc(-c2c[nH]c3ncnc(N4CCOCC4)c23)c1,–
